ZTA counter: ZTA (EBV) inhibition in EBNA-1 counter-screen; P03206; ZTA-DNA binding, fluorescence polarization; inhibition, % at 11 µM; 320,000 compounds, 0.15% hits; in the data active = inhibition above about 33%
Target sequence (P03206 whole entry, looked up): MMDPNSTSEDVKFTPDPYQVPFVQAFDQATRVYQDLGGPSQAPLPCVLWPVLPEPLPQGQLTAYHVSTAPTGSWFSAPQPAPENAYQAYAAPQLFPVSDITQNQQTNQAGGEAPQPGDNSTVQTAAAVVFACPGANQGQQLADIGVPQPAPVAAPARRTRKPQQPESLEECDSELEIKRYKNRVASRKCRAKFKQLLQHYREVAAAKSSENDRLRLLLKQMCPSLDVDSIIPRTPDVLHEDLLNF
UBC13 polyUb: blocks human UBC13 polyubiquitin chain formation; P61088; inhibition, % at 20 µM; 330,000 compounds, 0.47% hits; TR-FRET; in the data active = inhibition above about 45%, passing the limit was not always enough; inconclusive = no clear call, values can overlap the other calls
Target sequence (P61088 whole entry, looked up): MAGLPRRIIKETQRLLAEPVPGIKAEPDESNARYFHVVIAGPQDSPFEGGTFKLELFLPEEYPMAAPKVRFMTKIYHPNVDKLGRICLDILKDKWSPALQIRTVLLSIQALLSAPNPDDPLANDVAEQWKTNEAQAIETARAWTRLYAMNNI
EBNA-1 inh: blocks EBNA-1 binding to DNA; EBNA-1 DNA binding, fluorescence polarization; inhibition, % at 14.8 µM; 300,000 compounds, 0.34% hits; in the data active = inhibition above about 28%
Apaf1 inhib: blocks human Apaf-1 apoptosome activity | reconstituted apoptosome caspase-3 activity, DEVD-Rh110 fluorescence | inhibition, % at 20 µM | 330,000 compounds, 0.71% hits | AID 489030; active = inhibition of at least 40% at 20 µM;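 note: plate controls were DMSO wells for no effect and DEVD-CHO caspase inhibitor wells for full effect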
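Material: reconstituted apoptosome with Apaf-1, cytochrome c, caspase-9, procaspase-3, dATP; medium: pH 7.5 Hepes buffer with CHAPS, BSA, DTT; also added: cytochrome c and DEVD-Rh110 substrate; timing: 30 min plus 50 min, RT; signal: Rh110 fluorescence intensity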
PREPL inhibitor: inhibits the human prolyl oligopeptidase-like enzyme; inhibition, % at 5.96 µM; 320,000 compounds, 0.68% hits; recombinant PREPL, fluorescence polarization activity-based probe; Q4J6C6; in the data active = inhibition above about 43%;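 note: 0% = enzyme with DMSO and 100% = wells lacking enzyme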
Apaf-1 inh conf2: Apaf-1 inhibition, single-dose confirmed | inhibition, % at 20 µM | shares compounds with Apaf1 inhib | reconstituted apoptosome, caspase-3 DEVD-Rh110 fluorescence | 1,800 compounds, 25% hits | AID 504614;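 active = mean inhibition of at least 40% at 20 µM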;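 note: plate controls were DMSO wells for no effect and DEVD-CHO caspase inhibitor control wells for full effect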
Rh110 quench: interferes with Rh110 fluorescence, flagging false Apaf-1 inhibitors. shares compounds with Apaf1 inhib. Rh110 fluorescence interference, quenched caspase reaction. activation (fluorescence interference), % at 20 µM. 1,800 tested, under 10 active;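 active = signal rise of 40% or more at 20 µM, treated as a fluorescence artifact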
Fluor interf inh: shows fluorescence interference in the Apaf-1 inhibitor assay format; shares compounds with Apaf1 inhib; AID 588538; IC50, µM; fluorescence interference counterscreen, Apaf-1 assay format; 460 tested, under 10 active; call rule not given here
* = called active by the depositor; ? = inconclusive; nt = no result given. Hits are enriched below; roughly 1.7% of the tested compounds scored in any of these assays.

SMILES | ZTA counter | UBC13 polyUb | EBNA-1 inh | Apaf1 inhib | PREPL inhibitor | Apaf-1 inh conf2 | Rh110 quench | others
Cc1cccc(NC(=S)NCc2ccc3c(c2)cc(C)n3C)c1C | -10 | 10 | -9 | 66* | 22 | 16 | 5
COc1ccc(-c2cc(=O)n(CCC#N)[nH]2)cc1 | 10 | -11 | -4 | 94* | 2 | 7 | -6
CCCCCCc1cc2cc(C(=O)Nc3ccccc3OC)c(=O)oc2cc1O | -1 | -3 | 5 | 6 | -6 | nt | nt
Cc1cc2cc(CNC(=S)Nc3ccc(OC(F)(F)F)cc3)ccc2n1C | 8 | -23 | -7 | 59* | -2 | 15 | 14
O=C1CC(=O)N(Cc2ccco2)C(=O)N1 | 22 | 13 | 14 | 9 | -3 | nt | nt
Cc1ccc(C(=O)N/N=C/c2ccc(-c3ccccc3[N+](=O)[O-])o2)cn1 | 3 | -39 | -2 | 75* | 3 | 30 | 5
CCc1c(C)sc(NC(=O)C2CC2)c1C(=O)OC(C)C | 2 | 20 | 7 | 9 | 3 | nt | nt
Cc1cccc(NC(=O)c2ccc(S(=O)(=O)N3CCOCC3)cc2)c1C | 22 | 1 | 5 | 10 | 9 | nt | nt
CCOc1cc(/C=C2\C(=O)N(CCC#N)N=C2C)ccc1OCC(N)=O | 16 | -32 | 2 | 58* | 25 | 4 | -10
C#CCOCCOCCOCCNc1nc(N2CCN(C(=O)[C@H](CCCCN)n3cc(CCCC)nn3)CC2)nc(N2CCN(C(=O)[C@H](CCCCN)n3cc(CCCC)nn3)CC2)n1 | 8 | 8 | -7 | 50* | -7 | 11 | -3
CCN(CC(=O)Nc1ccc(Br)cc1)CC(=O)Nc1cc(C)on1 | nt | 0 | nt | -5 | nt | nt | nt
N#CC1=C(N)N(c2ccccc2)C(c2ccco2)C1(C#N)C#N (stereo not given) | 12 | 15 | 2 | 5 | 19 | nt | nt
Cn1cnc(S(=O)(=O)N2CCc3ccccc32)c1 | 2 | 9 | 4 | -14 | -8 | nt | nt
N#Cc1c(SCc2ccccc2)nc(N2CCOCC2)c2c1CCCC2 | -11 | 10 | 3 | 6 | 14 | nt | nt
CCc1cccc(CC)c1NC(=S)NCCc1c(C)[nH]c2ccc(C)cc12 | -3 | 1 | -2 | 8 | 8 | nt | nt
Cc1ncc(C[n+]2csc(CCOC(=O)CC34CC5CC(CC(C5)C3)C4)c2C)c(N)n1 | -10 | 12 | 8 | -14 | 4 | nt | nt
Nc1ccc2nc(-c3ccccc3)c(-c3ccccc3)nc2c1 | 4 | -36 | 0 | 65* | 17 | 28 | 7
COc1ccc(-n2c(NC(=O)c3ccco3)c(C#N)c3nc4ccccc4nc32)cc1 | 3 | -25 | 5 | 96* | 5 | 93* | 3 | Fluor interf inh=>100
Cc1cccc(NC(=O)CN2CCN(C(=O)c3oc4c(Cl)cccc4c3C)CC2)c1C | -6 | -3 | nt | 70* | 0 | 17 | 8
O=C(Nc1ccc(OC(F)F)c(Cl)c1)[C@@H]1CCCN1C(=O)c1cccs1 | 16 | -1 | 0 | 92* | -2 | 11 | 6
NC(N)=NC(N)=Nc1cccc2ccccc12 | -15 | 0 | -12 | 83* | 13 | 11 | 5
Cc1ccc2nc(-c3ccncc3)c(Nc3ccccc3)n2c1 | -10 | 16 | 12 | -3 | -9 | nt | nt
CCc1ccc2nc(NC(=O)CSCc3c(C)noc3C)sc2c1 | 0 | -6 | 6 | 46* | 6 | 29 | 5
CCCCCCc1cc2cc(-c3nnc(-c4ccccc4OC)o3)c(=O)oc2cc1O | 4 | -29 | 6 | 62* | 11 | 64* | 2 | Fluor interf inh=>100
c1csc(-c2nc3c4ccccc4c4ccccc4c3[nH]2)c1 | 13 | 18 | 5 | 44* | 15 | 32 | 12
SMILES | ZTA counter | UBC13 polyUb | EBNA-1 inh | Apaf1 inhib | PREPL inhibitor | Apaf-1 inh conf2 | Rh110 quench | others
O=[N+]([O-])c1cccc2ccc(/C=C/c3ccc(F)cc3)nc12 | -15 | -22 | 0 | 4 | 4 | nt | nt
Cc1cccc(NC(=O)NCc2ccc3c(c2)cc(C)n3C)c1 | 8 | 18 | -2 | 54* | 15 | -2 | -2
O=C(N/N=C/c1ccc(-c2ccccc2[N+](=O)[O-])o1)[C@H]1C[C@@H]1c1ccccc1 | 7 | -16 | 0 | 68* | 8 | 22 | 2
COCCN(Cc1ccccc1)C(=O)c1cccc(S(=O)(=O)N2CCN(c3ccccc3)CC2)c1 | -8 | 13 | -1 | 43* | -24 | 42* | 6 | Fluor interf inh=>100
COc1ccccc1C(=O)n1nc(-c2ccco2)nc1N | -11 | -2 | -4 | 1 | -11 | nt | nt
Cc1cccc(OCC2CCCN(Cc3nc(C4CC4)no3)C2)c1 (stereo not given) | 0 | -11 | -8 | -1 | -14 | nt | nt
Oc1cccc(C=Nc2cccc3ccccc23)c1O | 3 | -71 | -15 | 74* | 28 | 11 | 4
O=C(Cn1c(CO)nc2ccccc21)NCCc1ccccc1 | -10 | -1 | -2 | -8 | -17 | nt | nt
CCOc1ccc(NC(=O)c2c[nH]n3c(=O)cc(C4CCN(C(=O)OC(C)(C)C)CC4)nc23)cc1 | 16 | -22 | -3 | 40* | 32 | 26 | 4
O=C(Nc1ccccc1N1CCCC1)C1CCN(S(=O)(=O)c2cccc(C(F)(F)F)c2)CC1 | 15 | -7 | 3 | 42* | 9 | 7 | 15
Cc1ccc2c(c1)c(-c1csc(N)n1)c(C)n2C | -9 | -2 | 1 | 13 | 9 | nt | nt
CCc1ccccc1N(C(=O)c1snc(C(N)=O)c1N)C(C(=O)NCC1CCCO1)c1ccc(N(C)C)cc1 (stereo not given) | nt | 2 | nt | 17 | nt | nt | nt
O=C(COc1ccc(Cl)cc1)Nc1nc(-c2cccs2)cs1 | -19 | 0 | 1 | 13 | -3 | nt | nt
Oc1c(Br)cc(Br)cc1CNc1cccc2cccnc12 | 12 | -64 | 6 | 92* | 14 | 59* | 10 | Fluor interf inh=>100
CC1CCCN(Cc2c(O)ccc3c4c(c(=O)oc23)CCCC4)C1 (stereo not given) | 5 | 21 | -2 | 4 | -1 | nt | nt
CCc1ccccc1OC[C@@H](O)CN[C@H]1CCCc2ccccc21 | 11 | 37 | 7 | 46* | -48 | 1 | -3
COc1cccc(CNc2cccc3cccnc23)c1O | -14 | -115 | 7 | 71* | 22 | 14 | -7
Cc1ccc(CNc2ccc(O)cc2)cc1 | nt | -39 | nt | 94* | nt | 11 | 7
